Active and inactive are the calls of the source. No cut-off for these calls is given here.
Columns and labels:
[1] = Mitochondrial toxicity in human OCI-AML2 cells assessed as reduction in oxidative phosphorylation-based viability after 72 hrs by CellTiterGlo assay; assay type: cell-based
In short: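 OCI-AML2 leukemia cells, which rely on mitochondrial OXPHOS, treated for 3 days in a survival assay; IC50 reported.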

[2] = system: CCRF-CEM; experiment: Inhibition of DNA synthesis in human CCRF-CEM cells assessed as DNA synthesis level at IC50 concentration after 24 hrs by BrdU incorporation assay (reference value: 43.39%); assay type: functional; set-up: scale not given: the % may be the effect or the level left
[3] = Metabolic stability in human liver microsomes assessed as compound remaining at 5 umol/L after 60 mins relative to control; assay type: ADME, Microsome; settings: read-out: Stability
In short: (§1)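 Human microsomal fraction; percent compound remaining over time.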

[4] = Metabolic stability in human liver microsomes assessed as compound remaining at 5 umol/L after 15 mins relative to control; assay type: ADME, Microsome; settings: read-out: Stability; in short: as §1
[5] = system: OCI-AML2; experiment: Mitochondrial toxicity in human OCI-AML2 cells assessed as inhibition of MT-ND1 gene expression at 1 to 5 times IC50 after 24 to 72 hrs by RT-PCR analysis; assay type: cell-based
In short: (§2)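 Expression of the mitochondrial genes MT-CO2 and MT-ND1 measured.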

[6] = system: Hepatitis C virus; experiment: Antiviral activity against Hepatitis C virus genotype 1b infected in human Huh-luc replicon cells after 3 days by luciferase assay; assay type: functional, organism-based, Hepacivirus hominis; settings: subtype 1b, 72 h
[7] = molecular target: T1, Adenosine kinase (Homo sapiens, UniProt P55263); experiment: Inhibition of recombinant human ADK using [3H]-adenosine as substrate after 20 mins by TLC scanner-based analysis relative to control
T1 sequence (P55263 whole entry): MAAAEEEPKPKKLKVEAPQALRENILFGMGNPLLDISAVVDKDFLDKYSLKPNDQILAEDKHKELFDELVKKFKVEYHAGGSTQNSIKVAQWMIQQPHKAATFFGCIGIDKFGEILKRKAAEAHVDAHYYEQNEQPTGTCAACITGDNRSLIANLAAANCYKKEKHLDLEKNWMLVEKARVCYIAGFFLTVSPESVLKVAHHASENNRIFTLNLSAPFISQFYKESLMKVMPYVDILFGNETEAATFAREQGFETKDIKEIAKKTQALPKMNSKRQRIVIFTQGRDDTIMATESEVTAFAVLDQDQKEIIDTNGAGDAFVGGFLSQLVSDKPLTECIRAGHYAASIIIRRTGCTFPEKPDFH
In short: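 ADK inhibition: 50 μM adenosine substrate with 10 μM test compound and 97 ng enzyme, 20 min at 37 °C.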

[8] = system: OCI-AML2; experiment: Mitochondrial toxicity in human OCI-AML2 cells assessed as inhibition of MT-CO2 gene expression at 1 to 5 times IC50 after 24 to 72 hrs by RT-PCR analysis; assay type: cell-based; in short: as §2
[9] = system: CCRF-CEM; experiment: Induction of cell cycle arrest in human CCRF-CEM cells assessed as accumulation at G0/G1 phase at 5 times IC50 concentration after 24 hrs by propidium iodide-staining based flow cytometry (reference value: 39.70%); assay type: functional
[10] = system: CCRF-CEM; experiment: Inhibition of DNA synthesis in human CCRF-CEM cells assessed as DNA synthesis level at 5 times IC50 concentration after 24 hrs by BrdU incorporation assay (reference value: 43.39%); assay type: functional; set-up: scale not given: the % may be the effect or the level left
[11] = system: OCI-AML2; experiment: Mitochondrial toxicity in human OCI-AML2 cells assessed as reduction in SDHB protein expression at 1 to 5 times IC50 after 24 to 72 hrs by Western blot analysis; assay type: cell-based
[12] = molecular target: T1, Adenosine kinase; experiment: Drug metabolism in human BJ cells assessed as ADK-mediated compound phosphorylation by measuring parent compound level per 5x10^5 cells at 1 umol/L after 3 hrs by UPLC-MS/MS analysis; assay type: ADME, cell-based; settings: 1 µM
In short: (§3)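 BJ (normal) and HCT116 (malignant) cells exposed to nucleoside at 1 or 10 μmol/L for 1 or 3 h. Intracellular nucleoside and its monophosphate quantified against synthetic monophosphate standards. Values given as pmol per 5 × 10^5 cells.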

[13] = molecular target: T1, Adenosine kinase; experiment: Drug metabolism in human BJ cells assessed as ADK-mediated compound phosphorylation by measuring parent compound level per 5x10^5 cells at 10 umol/L after 3 hrs by UPLC-MS/MS analysis; assay type: ADME, cell-based; settings: 10 µM; in short: as §3
[14] = system: OCI-AML2; experiment: Mitochondrial toxicity in human OCI-AML2 cells assessed as effect on ATP5A protein expression at 1 to 5 times IC50 after 24 to 72 hrs by Western blot analysis; assay type: cell-based
[15] = molecular target: T1, Adenosine kinase; experiment: Drug metabolism in human BJ cells assessed as ADK-mediated compound phosphorylation by measuring parent compound level per 5x10^5 cells at 1 umol/L after 1 hr by UPLC-MS/MS analysis; assay type: ADME, cell-based; settings: 1 µM; in short: as §3
[16] = molecular target: T1, Adenosine kinase; experiment: Drug metabolism in human HCT116 cells assessed as ADK-mediated compound phosphorylation by measuring parent compound level per 5x10^5 cells at 10 umol/L after 3 hrs by UPLC-MS/MS analysis; assay type: ADME, cell-based; settings: 10 µM; in short: as §3
[17] = system: CCRF-CEM; experiment: DNA incorporation activity in human CCRF-CEM assessed as dMP content per microgram of nucleic acid at 4.48 uM after 2.5 hrs […]; assay type: functional
[18] = system: CCRF-CEM; experiment: RNA incorporation activity in human CCRF-CEM assessed as NMP content per microgram of nucleic acid at 4.48 uM after 2.5 hrs […]; assay type: functional
[19] = molecular target: T1, Adenosine kinase; experiment: Drug metabolism in human BJ cells assessed as ADK-mediated compound phosphorylation by measuring parent compound level per 5x10^5 cells at 10 umol/L after 1 hr by UPLC-MS/MS analysis; assay type: ADME, cell-based; settings: 10 µM; in short: as §3
[20] = system: DNA; experiment: Induction of DNA damage in human U2OS cells transfected with 53BP1-GFP fusion gene assessed as increase in number of foci per nucleus at 1 to 5 times IC50 concentration measured at 1 hr intervals for 11 hrs by fluorescence-based assay; assay type: functional, cell-based
In short: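 U2OS osteosarcoma reporter line stably expressing 53BP1-GFP treated up to 11 h, with etoposide as the double-strand-break reference. 53BP1 foci in nuclei imaged by confocal microscopy (40× objective).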

[21] = system: CCRF-CEM; experiment: DNA incorporation activity in human CCRF-CEM assessed as NMP content per microgram of nucleic acid at 4.48 uM after 2.5 hrs by […]; assay type: functional
In short: (§4)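 CCRF-CEM cells exposed to nucleoside for 2.5 h, then harvested at once. RNA and DNA isolated separately and enzymatically digested; nucleoside content of each nucleic acid fraction quantified by HPLC-MS.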

[22] = molecular target: T1, Adenosine kinase; experiment: Drug metabolism in human HCT116 cells assessed as ADK-mediated compound phosphorylation by measuring parent compound level per 5x10^5 cells at 10 umol/L after 1 hr by UPLC-MS/MS analysis; assay type: ADME, cell-based; settings: 10 µM; in short: as §3
[23] = system: OCI-AML2; experiment: Mitochondrial toxicity in human OCI-AML2 cells assessed as reduction in CO2 protein expression at 1 to 5 times IC50 after 24 to 72 hrs by Western blot analysis; assay type: cell-based
[24] = system: OCI-AML2; experiment: Mitochondrial toxicity in human OCI-AML2 cells assessed as effect on UQCRC2 protein expression at 1 to 5 times IC50 after 24 to 72 hrs by Western blot analysis; assay type: cell-based
[25] = molecular target: T1, Adenosine kinase; experiment: Drug metabolism in human HCT116 cells assessed as ADK-mediated compound phosphorylation by measuring parent compound level per 5x10^5 cells at 1 umol/L after 3 hrs by UPLC-MS/MS analysis; assay type: ADME, cell-based; settings: 1 µM; in short: as §3
[26] = molecular target: T1, Adenosine kinase; experiment: Drug metabolism in human HCT116 cells assessed as ADK-mediated compound phosphorylation by measuring parent compound level per 5x10^5 cells at 1 umol/L after 1 hr by UPLC-MS/MS analysis; assay type: ADME, cell-based; settings: 1 µM; in short: as §3
[27] = system: CCRF-CEM; experiment: DNA incorporation activity in human CCRF-CEM assessed as NMP content per microgram of nucleic acid at 3.52 uM after 2.5 hrs by […]; assay type: functional; in short: as §4
[28] = system: CCRF-CEM; experiment: RNA incorporation activity in human CCRF-CEM assessed as NMP content per microgram of nucleic acid at 3.52 uM after 2.5 hrs by […]; assay type: functional; in short: as §4

CSc1ncnc2c1c1occc1n2[C@@H]1O[C@H](CO)[C@@H](O)[C@H]1O
IC50 at 72 h [1]: 190 nM | Activity [2]: 39.68% | remaining at 1 h, 5 µM [3]: 98% | remaining at 0.25 h, 5 µM [4]: 100% | inhibition (INH) [5]: 50% | EC50 [6]: 280 nM | IC50 [7]: > 10000 nM | inhibition (INH) [8]: 50% | Activity [9]: 33.16% | Activity [10]: 41.8%

Cc1ncnc2c1c1occc1n2[C@@H]1O[C@H](CO)[C@@H](O)[C@H]1O
Activity [11]: Toxic | IC50 at 72 h [1]: 340 nM | Drug metabolism [12]: 247.21 pmol | Activity [2]: 38.11% | Drug metabolism [13]: 464.66 pmol | Activity [14]: Non-Toxic | remaining at 1 h, 5 µM [3]: 98% | Drug metabolism [15]: 155.12 pmol | Drug metabolism [16]: 177.9 pmol | Activity [17]: 15.4 fmol | remaining at 0.25 h, 5 µM [4]: 100% | Activity [18]: 3.4 fmol | Drug metabolism [19]: 338.91 pmol | Activity [20]: Active | Activity [21]: 14.3 fmol | Drug metabolism [22]: 119.93 pmol | Activity [23]: Toxic | Activity [24]: Non-Toxic | inhibition (INH) [5]: 50% | EC50 [6]: 280 nM | IC50 [7]: > 10000 nM | inhibition (INH) [8]: 50% | Activity [9]: 36.83% | Activity [10]: 38.88% | Drug metabolism [25]: 66.31 pmol | Drug metabolism [26]: 27.92 pmol

Cc1ncnc2c1c1c(ccn1C)n2[C@@H]1O[C@H](CO)[C@@H](O)[C@H]1O
Drug metabolism [12]: 173.96 pmol | Activity [27]: 14.1 fmol | Activity [2]: 48.49% | Drug metabolism [13]: 753.01 pmol | Activity [28]: 3.74 fmol | remaining at 1 h, 5 µM [3]: 97% | Drug metabolism [15]: 87.1 pmol | Drug metabolism [16]: 476.53 pmol | remaining at 0.25 h, 5 µM [4]: 99% | Drug metabolism [19]: 220.71 pmol | Activity [20]: Active | Drug metabolism [22]: 450.1 pmol | EC50 [6]: 190 nM | IC50 [7]: > 10000 nM | Activity [9]: 34.66% | Activity [10]: 59.89% | Drug metabolism [25]: 136.87 pmol | Drug metabolism [26]: 54.04 pmol

From ChEMBL document CHEMBL4330056, “Synthesis and Cytotoxic and Antiviral Profiling of Pyrrolo- and Furo-Fused 7-Deazapurine Ribonucleosides” (J Med Chem, 2018)
